For one data set, the target named is D(2) dopamine receptor (Homo sapiens, UniProt P14416). In words: Displacement of [3H]methylspiperon from dopamine D2 receptor expressed in mouse LTK cells by scintillation counting. It is filed as cell-based. In general terms: In a radioligand displacement assay an active substance lowers the binding of a labelled ligand.
The target of the next data set is D(1A) dopamine receptor (Homo sapiens, UniProt P21728). Put plainly: Displacement of [3H]SCh23390 from dopamine D1 receptor expressed in mouse LTK cells by scintillation counting. The data set is classed as cell-based.
Sequence of D(1A) dopamine receptor (P21728 whole entry): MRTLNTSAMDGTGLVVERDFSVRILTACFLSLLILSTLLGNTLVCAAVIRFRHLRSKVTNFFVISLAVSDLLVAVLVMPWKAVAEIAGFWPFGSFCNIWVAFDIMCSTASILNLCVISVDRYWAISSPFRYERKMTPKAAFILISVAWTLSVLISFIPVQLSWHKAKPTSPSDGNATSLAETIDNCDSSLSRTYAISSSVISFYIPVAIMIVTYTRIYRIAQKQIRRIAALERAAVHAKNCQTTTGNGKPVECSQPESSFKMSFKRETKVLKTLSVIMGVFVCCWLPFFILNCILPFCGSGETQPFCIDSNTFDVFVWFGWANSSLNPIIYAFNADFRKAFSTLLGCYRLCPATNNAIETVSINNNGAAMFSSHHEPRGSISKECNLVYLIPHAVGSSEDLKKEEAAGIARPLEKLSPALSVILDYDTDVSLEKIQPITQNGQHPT
A further data set has as its target D(1B) dopamine receptor (Homo sapiens, UniProt P21918). In words: Displacement of radioligand from dopamine D5 receptor expressed in mouse LTK cells by scintillation counting. The data set is classed as cell-based. The gist of the method: (§1)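 Ki came from equilibrium radioligand binding. Bound and free radioligand were separated by rapid filtration, and bound counts were measured by liquid scintillation. Standard error was 10%, and assay-to-assay variability was under twofold.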

The nature of data set [1]: Cmax in Sprague-Dawley rat at 10 mg/kg, po. It is filed as ADME, organism-based. Further details: dose 10 mg/kg, route oral. To be noted: in vivo. The gist of the method:
(§2)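 Two male Sprague–Dawley rats received 10 mg/kg orally under a cassette-accelerated rapid rat protocol. Blood was sampled at several time points, and values came from pooled samples. […] Individual plasma levels were generally within ±25% of the average.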

Data set [2] can be described thus: Tmax in Sprague-Dawley rat at 10 mg/kg, po. It is filed as ADME, organism-based. Further details: dose 10 mg/kg, route oral. To be noted: in vivo. In a few lines:
as §2

The next data set has as its target T1, D(4) dopamine receptor (Homo sapiens, UniProt P21917).
T1 sequence (P21917 whole entry): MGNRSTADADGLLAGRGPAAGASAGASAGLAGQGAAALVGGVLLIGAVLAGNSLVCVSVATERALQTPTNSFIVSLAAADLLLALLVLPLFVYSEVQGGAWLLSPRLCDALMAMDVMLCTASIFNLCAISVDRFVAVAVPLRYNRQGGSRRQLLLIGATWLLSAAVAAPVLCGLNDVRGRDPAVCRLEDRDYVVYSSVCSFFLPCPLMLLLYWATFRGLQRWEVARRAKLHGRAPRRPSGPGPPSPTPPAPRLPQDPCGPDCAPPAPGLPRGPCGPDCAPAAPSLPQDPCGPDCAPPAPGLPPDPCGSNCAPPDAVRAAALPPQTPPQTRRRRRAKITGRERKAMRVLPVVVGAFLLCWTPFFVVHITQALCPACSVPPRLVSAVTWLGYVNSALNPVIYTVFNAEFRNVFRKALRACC
In words: Displacement of radioligand from dopamine D4 receptor expressed in mouse LTK cells by scintillation counting. The data set is classed as cell-based. The gist of the method:
as §1

The subject of the next data set is Rattus norvegicus. Put plainly: AUC (0 to 6 hrs) in Sprague-Dawley rat at 10 mg/kg, po. The data set is classed as ADME, organism-based, Plasma. Further details: time < 6 hr, dose 10 mg/kg, route oral. To be noted: in vivo. The gist of the method: as §2

Sequence of D(2) dopamine receptor (P14416 whole entry): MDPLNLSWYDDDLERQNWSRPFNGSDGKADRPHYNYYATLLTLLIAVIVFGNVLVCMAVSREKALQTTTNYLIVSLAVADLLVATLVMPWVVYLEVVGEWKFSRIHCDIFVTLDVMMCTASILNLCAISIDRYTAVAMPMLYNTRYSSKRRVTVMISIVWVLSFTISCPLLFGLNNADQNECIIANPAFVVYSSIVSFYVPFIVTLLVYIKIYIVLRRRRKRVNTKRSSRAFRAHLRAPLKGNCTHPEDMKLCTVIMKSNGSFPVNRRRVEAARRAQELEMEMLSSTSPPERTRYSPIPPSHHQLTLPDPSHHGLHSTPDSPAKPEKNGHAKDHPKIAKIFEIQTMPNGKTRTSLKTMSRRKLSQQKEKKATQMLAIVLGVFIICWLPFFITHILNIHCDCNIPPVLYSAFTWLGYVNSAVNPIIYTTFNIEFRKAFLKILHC
Sequence of D(1B) dopamine receptor (P21918 whole entry): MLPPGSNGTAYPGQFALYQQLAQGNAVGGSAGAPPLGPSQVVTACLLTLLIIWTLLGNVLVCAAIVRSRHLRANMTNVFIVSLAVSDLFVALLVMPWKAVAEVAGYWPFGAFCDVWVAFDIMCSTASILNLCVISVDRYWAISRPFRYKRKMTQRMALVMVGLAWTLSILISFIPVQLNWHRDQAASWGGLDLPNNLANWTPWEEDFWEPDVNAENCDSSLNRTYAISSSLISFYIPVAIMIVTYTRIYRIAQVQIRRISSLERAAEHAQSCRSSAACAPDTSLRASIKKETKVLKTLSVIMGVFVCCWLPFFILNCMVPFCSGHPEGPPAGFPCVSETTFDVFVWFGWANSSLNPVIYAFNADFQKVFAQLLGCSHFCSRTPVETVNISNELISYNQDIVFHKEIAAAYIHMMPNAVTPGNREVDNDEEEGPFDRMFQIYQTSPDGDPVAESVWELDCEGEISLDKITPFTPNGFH

In the case of `CN1CCc2cc(Cl)c(O)cc2[C@H]2c3cccc(-c4cc(F)cc(F)c4)c3CC[C@@H]21`, the Ki at D(2) dopamine receptor was 312 nM; on D(1A) dopamine receptor, 0.9 nM.
In the same order, the values of `CN(C)c1ccc(-c2cccc3c2CC[C@H]2[C@H]3c3cc(O)c(Cl)cc3CCN2C)cc1` are 12 nM and 0.7 nM.
In the same order, the values of `CN1CCc2cc(Cl)c(O)cc2[C@H]2c3cccc(-c4ccc5[nH]ccc5c4)c3CC[C@@H]21` are 51 nM and 0.6 nM.
In the case of `CN1CCc2cc(Cl)c(O)cc2[C@H]2c3cccc(-c4cccs4)c3CC[C@@H]21`, the Ki on D(1B) dopamine receptor came to 1.9 nM; at D(2) dopamine receptor, 93 nM; at D(4) dopamine receptor, 10000 nM. In data set [1], the Cmax turned out to be 90 ng/mL. Further, the Tmax in data set [2] turned out to be 2 h. The compound further registered an AUC in the data set with Rattus norvegicus of 353 µg·h/mL.
Regarding `CN1CCc2cc(Cl)c(O)cc2[C@H]2c3cccc(-c4cccc(F)c4)c3CC[C@@H]21`, the Ki was determined as 223 nM at D(2) dopamine receptor and 0.4 nM at D(1A) dopamine receptor.
Take `CN1CCc2cc(Cl)c(O)cc2[C@H]2c3cccc(-c4cccc(C#N)c4)c3CC[C@@H]21`: the Ki turned out to be 3.4 nM at D(1B) dopamine receptor, 584 nM on D(2) dopamine receptor, 10000 nM at D(4) dopamine receptor and 0.6 nM on D(1A) dopamine receptor.
With `COC(=O)c1cccc2c1CC[C@H]1[C@H]2c2cc(O)c(Cl)cc2CCN1C`, the Ki on D(1B) dopamine receptor amounted to 3.7 nM; at D(2) dopamine receptor, 923 nM; on D(4) dopamine receptor, 4830 nM; on D(1A) dopamine receptor, 2.3 nM.
For `CN1CCc2cc(Cl)c(O)cc2[C@H]2c3cccc(C(=O)O)c3CC[C@@H]21`, the Ki at D(2) dopamine receptor came to 420 nM; at D(1A) dopamine receptor, 38 nM.
`CN1CCc2cc(Cl)c(O)cc2[C@H]2c3cccc(N4CCCC4=O)c3CC[C@@H]21`: the Ki on D(1B) dopamine receptor was 26.9 nM; on D(2) dopamine receptor, 1370 nM; at D(4) dopamine receptor, 10000 nM; on D(1A) dopamine receptor, 3.1 nM.
For `CN1CCc2cc(Cl)c(O)cc2[C@H]2c3cccc(CO)c3CC[C@@H]21`, in that order: 7.4 nM, 1650 nM, 6280 nM and 2 nM.
In the same order, the values of `CO/N=C/c1cccc2c1CC[C@H]1[C@H]2c2cc(O)c(Cl)cc2CCN1C` are 22 nM, 483 nM, 7510 nM and 4.4 nM.
Take `CN1CCc2cc(Cl)c(O)cc2[C@H]2c3cccc(/C=N/OCc4ccccc4)c3CC[C@@H]21`: the Ki worked out at 2.5 nM on D(1B) dopamine receptor, 69 nM at D(2) dopamine receptor, 8340 nM at D(4) dopamine receptor and 0.2 nM at D(1A) dopamine receptor.
Regarding `CN1CCc2cc(Cl)c(O)cc2[C@H]2c3cccc(-c4ccccc4)c3CC[C@@H]21`, on D(2) dopamine receptor, the Ki was 79 nM.
With `CN1CCc2cc(Cl)c(O)cc2[C@H]2c3cccc(Br)c3CC[C@@H]21`, the Ki is 7.5 nM on D(1B) dopamine receptor, 1690 nM at D(2) dopamine receptor, 10000 nM on D(4) dopamine receptor and 3 nM on D(1A) dopamine receptor.
With `COc1ccc(-c2cccc3c2CC[C@H]2[C@H]3c3cc(O)c(Cl)cc3CCN2C)cc1`, the Ki came to 6.2 nM on D(1B) dopamine receptor, 550 nM at D(2) dopamine receptor, 10000 nM at D(4) dopamine receptor and 0.7 nM at D(1A) dopamine receptor. In data set [1], the Cmax stood at 18 ng/mL. Also, the Tmax in data set [2] was found to be 2 h. This compound had an AUC with Rattus norvegicus of 76 µg·h/mL.
For the compound `CN1CCc2cc(Cl)c(O)cc2[C@H]2c3cccc(C#N)c3CC[C@@H]21`, the Ki on D(1B) dopamine receptor worked out at 89 nM; at D(2) dopamine receptor it was 1330 nM; at D(4) dopamine receptor, 10000 nM; at D(1A) dopamine receptor, 2.8 nM.
Take `CN1CCc2cc(Cl)c(O)cc2[C@H]2c3cccc(-c4ccc(CO)cc4)c3CC[C@@H]21`: the Ki at D(2) dopamine receptor was 89 nM; on D(1A) dopamine receptor it was 0.7 nM.
Take `CN1CCc2cc(Cl)c(O)cc2[C@H]2c3cccc(O)c3CC[C@@H]21`: the Ki turned out to be 1.4 nM on D(1B) dopamine receptor, 440 nM on D(2) dopamine receptor and 3990 nM on D(4) dopamine receptor.
Consider `CN1CCc2cc(Cl)c(O)cc2[C@H]2c3cccc(C=O)c3CC[C@@H]21`, for which the Ki on D(1B) dopamine receptor worked out at 3.3 nM; at D(2) dopamine receptor, 1370 nM; on D(4) dopamine receptor, 5970 nM; on D(1A) dopamine receptor it was 2.6 nM.
As for `CN1CCc2cc(Cl)c(O)cc2[C@H]2c3cccc(-c4cccc(OC(F)(F)F)c4)c3CC[C@H]21`, the results for the Ki at D(2) dopamine receptor and at D(1A) dopamine receptor were 1610 nM and 2.3 nM, respectively.
As for `CCO/N=C/c1cccc2c1CC[C@H]1[C@H]2c2cc(O)c(Cl)cc2CCN1C`, the Ki stood at 10 nM at D(1B) dopamine receptor, 217 nM at D(2) dopamine receptor, 5890 nM on D(4) dopamine receptor and 1.8 nM at D(1A) dopamine receptor.
For `CN1CCc2cc(Cl)c(O)cc2[C@H]2c3cccc(/C=N/O)c3CC[C@@H]21`, in that order: 3.3 nM, 882 nM, 4370 nM and 1.6 nM.
Turning to `CN1CCc2cc(Cl)c(O)cc2[C@H]2c3cccc(-c4ccncc4)c3CC[C@@H]21`, the Ki amounted to 10.5 nM at D(1B) dopamine receptor, 756 nM on D(2) dopamine receptor and 5060 nM at D(4) dopamine receptor. The Cmax in data set [1] was found to be 43 ng/mL. The Tmax in data set [2] was determined as 0.5 h. For the same compound, the AUC with Rattus norvegicus was 75 µg·h/mL.
As for `CN1CCc2cc(Cl)c(O)cc2[C@H]2c3cccc(-c4cccc([N+](=O)[O-])c4)c3CC[C@@H]21`, the Ki at D(1B) dopamine receptor was determined as 4.7 nM; on D(2) dopamine receptor, 618 nM; on D(4) dopamine receptor, 10000 nM; at D(1A) dopamine receptor, 0.6 nM.
In the same order, the values of `CN1CCc2cc(Cl)c(O)cc2[C@H]2c3cccc(/C=N/Oc4ccccc4)c3CC[C@@H]21` are 2.1 nM, 124 nM, 10000 nM and 1 nM.
For `CN1CCc2cc(Cl)c(O)cc2[C@H]2c3ccccc3CC[C@@H]21` [ECOPIPAM], the Ki worked out at 2 nM at D(1B) dopamine receptor and 5520 nM at D(4) dopamine receptor. This compound also yielded an AUC with Rattus norvegicus of 156 µg·h/mL.

The Ki is the dissociation constant of the complex between target and ligand, obtained from inhibition or displacement. A low value points to higher affinity. One may read the Cmax as the peak of the concentration-time curve. Usually Tmax stands for the time at which the peak concentration occurs. In general, AUC refers to concentration integrated over time.

These data come from ChEMBL document CHEMBL1156846, “Remote functionalization of SCH 39166: discovery of potent and selective benzazepine dopamine D1 receptor antagonists” (Bioorg Med Chem Lett, 2010).
